Data on six compounds can be found in ChEMBL document CHEMBL3352408, “Karwinaphthopyranones from the fruits of Karwinskia parvifolia and their cytotoxic activities” (J Nat Prod, 2014).

The nature of experiment [1]: Cytotoxicity against human HCT15 cells after 72 hrs by MTT assay. The note with it: HCT-15, 72 h. It counts as functional, cell-based. Put shortly:
(§1)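 MTT read-out of cell viability, with etoposide as positive control. Cell origins: A549, human lung carcinoma; HeLa, cervical cancer; ZR-7530, breast cancer; HCT-15, colon cancer; U373, brain cancer; Hep G2, liver cancer. Potency reported as half-maximal growth inhibitory concentration (IC50).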
On the technique in general: Tetrazolium dyes change colour on reduction, which living cells bring about.

In experiment [2] the test system is A549. Nature of the experiment: Cytotoxicity against human A549 cells after 72 hrs by MTT assay. It counts as functional, cell-based. To be noted: A549, 72 h. In short, it runs like this:
as §1

Experiment [3] has as its system HeLa. Nature of the experiment: Cytotoxicity against human HeLa cells after 72 hrs by MTT assay. Type of experiment: functional, cell-based. In short, it runs like this: as §1
Experiment [4] deals with HepG2. Nature of the experiment: Cytotoxicity against human HepG2 cells after 72 hrs by MTT assay. It counts as functional, cell-based. The note with it: HepG2, 72 h. In short, it runs like this: as §1
Experiment [5] is described as follows: Cytotoxicity against human U373 cells after 72 hrs by MTT assay. Type of experiment: functional, cell-based, U-373MG ATCC. The note with it: U373 MG. In short, it runs like this:
as §1

The nature of experiment [6]: Cytotoxicity against human ZR-7530 cells after 72 hrs by MTT assay. Type of experiment: functional, cell-based. The note with it: ZR-75-30, 72 h. Put shortly: as §1

What is called IC50 is the concentration that inhibits the measured activity by half. High values mean lower potency, low ones higher potency. Consider `COc1cc(OC)c2c(O)c(C(C)=O)c(C)cc2c1`, for which the IC50 in experiment [1] is more than 10 µM; in experiment [2], more than 10 µM; in experiment [3], more than 10 µM; in experiment [4] it was 9.6 µM; in experiment [5] it was more than 10 µM; in experiment [6], more than 10 µM.
For the compound `C[C@@]1(O)CC(=O)c2c(cc3ccc(-c4c5c(c(O)c6c(O)cccc46)C(=O)C[C@@](C)(O)C5)c(O)c3c2O)C1`, the IC50 is 4.9 µM in experiment [1]; more than 10 µM in experiment [2]; 4.9 µM in experiment [3]; more than 10 µM in experiment [4]; more than 10 µM in experiment [5]; 5.8 µM in experiment [6].
Consider `COc1cc(C)cc2c1C(=O)c1c(O)cccc1C2=O`, for which the IC50 is more than 10 µM in experiment [1]; more than 10 µM in experiment [2]; more than 10 µM in experiment [3]; 9.3 µM in experiment [4]; more than 10 µM in experiment [5]; more than 10 µM in experiment [6].
For the compound `COc1cccc2c1C(=O)C1=C(C[C@H](C)O[C@@H]1C)C2(OC)c1ccc2cc3c(c(O)c2c1O)C(=O)C[C@@](C)(O)C3` (stereo partly specified), the IC50 in experiment [1] was 4.6 µM; in experiment [2] it was more than 10 µM; in experiment [3], more than 10 µM; in experiment [4] it was 4.6 µM; in experiment [5], more than 10 µM; in experiment [6], 5.5 µM.
Take `Cc1cc(O)c2c(c1)Cc1ccc(C3c4cccc(O)c4C(=O)c4c(O)cc(C)cc43)c(O)c1C2=O` (stereo unspecified): the IC50 was more than 10 µM in experiment [1]; more than 10 µM in experiment [2]; more than 10 µM in experiment [3]; more than 10 µM in experiment [4]; more than 10 µM in experiment [5]; 9.6 µM in experiment [6].
As for `COc1cc([C@@H]2c3cc4c(cc3[C@@H](O[C@@H]3O[C@@H]5CO[C@@H](C)O[C@H]5[C@H](O)[C@H]3O)[C@H]3COC(=O)[C@H]23)OCO4)cc(OC)c1O` [ETOPOSIDE], the IC50 was 4.6 µM in experiment [1]; 9.3 µM in experiment [2]; 3.4 µM in experiment [3]; 3.6 µM in experiment [4]; 8.5 µM in experiment [5]; 2.5 µM in experiment [6].
